The values that follow come from publication PMC3018560 (Antiviral research, 2010).

The subject of series [1] is DENV (serotype 2, TSV01 strain). The experiment in a line: Dengue viremia model in AG129 mouse, plasma virus titer by plaque assay. The settings on record: AG129 mice. The format is in vivo. The essentials:
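AG129 mice (lacking type I and type II interferon receptors), 7 to 8 weeks old, 6 per dosing group, challenged i.p. with 5×10^6 pfu/mouse. Ribavirin dosed once daily and imino sugars twice daily at 12 hr intervals for 3 consecutive days post-infection; PBS to controls. Plasma virus titer by plaque assay on blood drawn day 3. Reported as average and standard deviation; student t test versus PBS control.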

The conditions of series [2]: human; ref Lindahl et al., 2005; cited from earlier work.
For a further series, the system named is HIV. The following applies: anti-HIV agent, patients; ref Fischl et al., 1994; cited from earlier work.
For series [3] the following is noted: mouse; ref Alonzi et al., 2008; cited from earlier work.

As for `NC(=O)c1ncn([C@@H]2O[C@H](CO)[C@@H](O)[C@H]2O)n1` [ribavirin], in series [1] (ribavirin dose raised from 40mg/kg to 80mg/kg), the “Effect on viremia of dose increase” value is “did not improve its antiviral effect”. In series [1] (ribavirin oral 40mg/kg once daily alone, 3 days (Fig. 5A)), the Effect on viremia result is recorded as “did not reduce viremia”. Also, the Systematic concentration in series [2] is given as ~ 15 μM.

In the case of `CCCCN1C[C@H](O)[C@@H](O)[C@H](O)[C@H]1CO` [NBDNJ], the “Antiviral efficacy in phase II clinical trial” value with HIV was “did not demonstrate any antiviral efficacy”. Further, the T1/2 in series [3] is 1.34 h.
